Assay results from ChEMBL document CHEMBL3739311 (ACS Med Chem Lett, 2015).
Values after ≈ are worked out from the molar mass of the structure shown.

Legend:
[1] = system: Human immunodeficiency virus 1; test: Antiviral activity against HIV-1 NL4-3 expressing reverse transcriptase E138K mutant infected in MT-2 cells by MTT assay; assay type: functional, organism-based; conditions: Human immunodeficiency virus 1, NL4-3, MT2
[2] = system: Human immunodeficiency virus 1; test: Antiviral activity against HIV-1 X4 expressing reverse transcriptase K101P mutant infected in human CD4+ T cells for 3 days by FACS analysis; assay type: functional, organism-based; conditions: Human immunodeficiency virus 1, T-cell, 72 h
Method in brief: (§1)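 Single-round infectivity assay against HIV strains whose RT carries the K101P, K103N or Y181C mutation, alongside a WT X4 strain; EC50 determined.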

[3] = target: Human immunodeficiency virus type 1 reverse transcriptase (Human immunodeficiency virus 1, UniProt Q72547); test: Inhibition of wild-type HIV-1 reverse transcriptase by fluorescence assay
Method in brief: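 Reverse transcription inhibition by wild-type RT enzyme, read by PicoGreen fluorescence; IC50 in nM.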

[4] = system: Human immunodeficiency virus 1; test: Selectivity index, ratio of IC50 for HIV-1 reverse transcriptase K101P mutant to IC50 for wild-type HIV-1 reverse transcriptase
Method in brief: (§2)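 PicoGreen fluorescence read-out of reverse transcription, run with both RT(WT) and RT(K101P) enzymes; IC50 determined for each enzyme. The fold-change is IC50 for RT(K101P) over IC50 for RT(WT).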

[5] = target: Human immunodeficiency virus type 1 reverse transcriptase (Human immunodeficiency virus 1, UniProt Q72547, K101P); test: Inhibition of HIV-1 reverse transcriptase K101P mutant by fluorescence assay; method in brief: as §2
[6] = system: Human immunodeficiency virus 1; test: Antiviral activity against HIV-1 X4 expressing reverse transcriptase K103N mutant infected in human CD4+ T cells for 3 days by FACS analysis; assay type: functional, organism-based; conditions: Human immunodeficiency virus 1, T-cell, 72 h; method in brief: as §1
[7] = system: Human immunodeficiency virus 1; test: Antiviral activity against HIV-1 X4 expressing wild-type reverse transcriptase infected in human CD4+ T cells for 3 days by FACS analysis; assay type: functional, organism-based; conditions: Human immunodeficiency virus 1, X4, T-cell, 72 h
Method in brief: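 Single-round infectivity assay using HIV strains carrying wild-type RT (WT X4); EC50 determined.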

[8] = system: Human immunodeficiency virus 1; test: Antiviral activity against HIV-1 X4 expressing reverse transcriptase Y181C mutant infected in human CD4+ T cells for 3 days by FACS analysis; assay type: functional, organism-based; conditions: Human immunodeficiency virus 1, T-cell, 72 h; method in brief: as §1
[9] = system: Human immunodeficiency virus 1; test: Antiviral activity against HIV-1 NL4-3 expressing reverse transcriptase E138K/M184V mutant infected in MT-2 cells by MTT assay; assay type: functional, organism-based; conditions: Human immunodeficiency virus 1, NL4-3, MT2
[10] = Cytotoxicity against human CD4-positive T cells; assay type: cell-based, T-cell
[11] = Aqueous solubility of compound; assay type: physicochemical

Compound | EC50 [1] [nM] | EC50 [2] [nM] | IC50 [3] [nM] | Ratio IC50 [4] | IC50 [5] [nM] | EC50 [6] [nM] | EC50 [7] [nM] | EC50 [8] [nM] | EC50 [9] [nM] | CC50 [10] [nM] | solubility [11] [µg/mL]
N#C/C=C/c1cc(Cl)cc(Oc2ccccc2OCCn2ccc(=O)[nH]c2=O)c1 | 2.8 | 8 | 3.3 | 0.6 | 2.1 | 50 | 5 | 23 | 2.2 | 18000 | 
Cc1cc(/C=C/C#N)cc(C)c1Nc1ccnc(Nc2ccc(C#N)cc2)n1 [RILPIVIRINE] |  | 1140 |  |  | 1000 | 13 | 13 | 51 |  |  | < 0.1
N#C/C=C/c1cc(F)cc(Oc2ccc(F)cc2OCCn2ccc(=O)[nH]c2=O)c1 |  | 2 | 2.7 | 0.8 | 2.2 | 89 | 2 | 8 |  | 45000 | 10.8 (≈ 26.3 µM)
N#Cc1cc2c(Oc3ccccc3OCCn3ccc(=O)[nH]c3=O)cccn2c1 | 0.9 | 1 | 1.06 | 1.8 | 1.9 | 3 | 1 | 2 | 0.75 | > 100000 | 
O=C1Nc2ccc(Cl)cc2[C@@](C#CC2CC2)(C(F)(F)F)O1 [EFAVIRENZ] |  | 870 |  |  |  | 836 |  | 41 |  |  | 
